Results as given in ChEMBL document CHEMBL2177013, “Synthesis and biological evaluation of tylophorine-derived dibenzoquinolines as orally active agents: exploration of the role of tylophorine e ring on biological activity” (J Med Chem, 2012).
Converted amounts (≈) assume the structure as drawn. The source made the active and inactive calls. No cut-off for these calls is given here.

Key:
[1] = Growth inhibition of human HONE1 cells; format: functional
Procedure, shortened: (§1)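 Cells seeded per well: NUGC-3 4500, HONE-1 6000, MCF-7 6500, NCI-H460 2500, HepG2 10000, A549 5000; A549 grown in RPMI 1640 with 2 g/L NaHCO₃, 2 mM L-glutamine and 10% FBS. GI₅₀ = concentration giving 50% growth inhibition, mean of at least three experiments each in duplicate. Paclitaxel served as positive control.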

[2] = Cytotoxicity against mouse RAW264.7 cells; format: cell-based
Procedure, shortened: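 RAW264.7 cells stimulated with LPS/IFNγ and compound-treated in parallel with the NO assay; CC50 taken as concentration giving 50% inhibition of cell growth. Mean of at least three experiments, each in duplicate.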

HepG2 = assay: Growth inhibition of human HepG2 cells; format: functional; procedure, shortened: as §1
[3] = Solubility in DMSO; format: physicochemical
Procedure, shortened: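 Compound dissolved in DMSO with sonication; maximal volume before precipitation measured and used to calculate saturation solubility.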

NUGC-3 = assay: Growth inhibition of human NUGC3 cells; format: functional; procedure, shortened: as §1
NCI-H460 [4] = assay: Growth inhibition of human NCI-H460 cells; format: functional; procedure, shortened: as §1
[5] = test system: Transmissible gastroenteritis virus; assay: Antiviral activity against Transmissible gastroenteritis virus infected in ST cells pre-treated 2 hrs before virus infection measured 6 hrs post virus infection by immunofluorescent assay; format: functional, organism-based; settings: Alphacoronavirus 1, ST
Procedure, shortened: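 ST cells, with or without 2 h compound pretreatment (10 concentrations), infected with TGEV at MOI 10. Immunofluorescence with anti-spike and anti-nucleocapsid antibodies at 6 hpi. EC50 from dose–response curves, mean of at least three experiments, each in duplicate.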

A549 [6] = assay: Growth inhibition of human A549 cells; format: functional; procedure, shortened: as §1
RAW264.7 [7] = assay: Antiinflammatory activity in mouse RAW264.7 cells assessed as inhibition of LPS-induced nitric oxide production incubated for 18 hrs by nitrate/nitrite assay; format: functional, cell-based; settings: RAW264.7, 18 h
Procedure, shortened: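 RAW264.7 seeded 65000 cells/well, cultured 24 h, then medium replaced with complete medium containing IFNγ (20 ng/mL)/LPS (5 μg/mL) plus compound at various concentrations for 18 h; nitric oxide measured by Nitrate/Nitrite kit. EC50 as mean of at least three experiments, each in duplicate.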

MCF7 [8] = assay: Growth inhibition of human MCF7 cells; format: functional; procedure, shortened: as §1
[9] = Solubility in DMA; format: physicochemical
NCI-H460 [10] = assay: Down regulation of cyclin A2 expression in human NCI-H460 cells incubated for 24 hrs by Western blotting; format: functional, cell-based
MCF7 [11] = assay: Induction of c-Jun protein accumulation in human MCF7 cells incubated for 24 hrs by Western blotting; format: functional, cell-based
NCI-H460 [12] = assay: Induction of c-Jun protein accumulation in human NCI-H460 cells incubated for 24 hrs by Western blotting; format: functional, cell-based
A549 [13] = assay: Induction of c-Jun protein accumulation in human A549 cells incubated for 24 hrs by Western blotting; format: functional, cell-based
RAW264.7 [14] = assay: Reduction in LPS/INFgamma-induced iNOS protein expression in mouse RAW264.7 cells incubated for 20 hrs by Western blotting; format: functional, cell-based
Procedure, shortened: (§2)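 LPS/IFNγ-stimulated RAW264.7 cells treated with compound for 20 h. iNOS, COX-2 and GAPDH detected by Western blot; representative of at least three independent experiments.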

A549 [15] = assay: Down regulation of cyclin A2 expression in human A549 cells incubated for 24 hrs by Western blotting; format: functional, cell-based
RAW264.7 [16] = assay: Reduction in LPS/INFgamma-induced COX2 protein expression in mouse RAW264.7 cells incubated for 20 hrs by Western blotting; format: functional, cell-based; procedure, shortened: as §2
[17] = test system: Transmissible gastroenteritis virus; assay: Antiviral activity against Transmissible gastroenteritis virus infected in ST cells assessed as reduction in caspase-3 activation pre-treated before virus infection measured 16 hrs post virus infection by Western blotting; format: functional, organism-based
Procedure, shortened: (§3)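 ST cells pretreated with compound, then infected with TGEV. Western blot for nucleocapsid (N) protein, caspase 3 (cleavage of procaspase 3) and GAPDH at 16 hpi. Representative of at least three independent experiments.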

MCF7 [18] = assay: Down regulation of cyclin A2 expression in human MCF7 cells incubated for 24 hrs by Western blotting; format: functional, cell-based
[19] = test system: Transmissible gastroenteritis virus; assay: Antiviral activity against Transmissible gastroenteritis virus infected in ST cells assessed as reduction in N-protein expression pre-treated before virus infection measured 16 hrs post virus infection by Western blotting; format: functional, organism-based; procedure, shortened: as §3
SF-268 = assay: Growth inhibition of human SF268 cells; format: functional
Procedure, shortened: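 SF-268 glioblastoma cells seeded 7500 cells/well in 96-well plates; growth inhibition measured with compound. GI50 as mean of at least three experiments, each in duplicate; paclitaxel positive control.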

[20] = AUC (0 to infinity) in Sprague-Dawley rat at 3 mg/kg, po by HPLC-MS method; format: ADME, organism-based; parameters: dose 3 mg/kg, route oral, time infinity; settings: plasma
Procedure, shortened: (§4)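 Male rats (330−380 g, 9−10 weeks old), jugular vein cannulated 1 day before dosing, fasted; 3 mg/kg iv or oral in DMA/PEG400 (30/70, v/v), n = 3. Blood (150 μL) drawn at 0, 2, 5 (iv only), 15, 30 min and 1, 2, 4, 6, 8, 12, 24 h, kept on ice; plasma analysed by HPLC-MS; noncompartmental analysis.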

[21] = Tmax in Sprague-Dawley rat at 3 mg/kg, po by HPLC-MS method; format: ADME, organism-based; parameters: dose 3 mg/kg, route oral; settings: in vivo
Procedure, shortened: (§5)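 Male rats (330−380 g, 9−10 weeks), jugular vein cannula implanted 1 day before, fasted. 3 mg/kg given iv or orally (n = 3) in DMA/PEG400 30/70 v/v. Blood (150 μL) drawn at 0, 2, 5 (iv only), 15, 30 min and 1, 2, 4, 6, 8, 12, 24 h; plasma analysed by HPLC-MS; noncompartmental analysis.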

[22] = Apparent elimination half life in Sprague-Dawley rat at 3 mg/kg, iv by HPLC-MS method; format: ADME, organism-based; parameters: dose 3 mg/kg, route intravenous; settings: in vivo, read-out: betat1/2(app) (converted); procedure, shortened: as §5
[23] = Apparent elimination half life in Sprague-Dawley rat at 3 mg/kg, po by HPLC-MS method; format: ADME, organism-based; parameters: dose 3 mg/kg, route oral; settings: in vivo, read-out: betat1/2(app) (converted); procedure, shortened: as §5
[24] = AUC (0 to infinity) in Sprague-Dawley rat at 3 mg/kg, iv by HPLC-MS method; format: ADME, organism-based; parameters: time infinity, dose 3 mg/kg, route intravenous; settings: plasma; procedure, shortened: as §4
[25] = Clearance in Sprague-Dawley rat at 3 mg/kg, iv by HPLC-MS method; format: ADME, organism-based; parameters: dose 3 mg/kg, route intravenous; settings: in vivo; procedure, shortened: as §5
[26] = Cmax in Sprague-Dawley rat at 3 mg/kg, po by HPLC-MS method; format: ADME, organism-based; parameters: dose 3 mg/kg, route oral; settings: in vivo; procedure, shortened: as §5
[27] = Oral bioavailability in Sprague-Dawley rat at 3 mg/kg by HPLC-MS method; format: ADME, organism-based; settings: in vivo; procedure, shortened: as §5
[28] = Volume of distribution at steady state in Sprague-Dawley rat at 3 mg/kg, iv by HPLC-MS method; format: ADME, organism-based; parameters: dose 3 mg/kg, route intravenous; settings: in vivo, read-out: Vdss; procedure, shortened: as §5

SMILES	GI50 [1]	CC50 [2]	GI50 (HepG2)	solubility [3]	GI50 (NUGC-3)	GI50 (NCI-H460 [4])	EC50 [5]	GI50 (A549 [6])	EC50 (RAW264.7 [7])	GI50 (MCF7 [8])	solubility [9]	Activity (NCI-H460 [10])	Activity (MCF7 [11])	Activity (NCI-H460 [12])	Activity (A549 [13])	Activity (RAW264.7 [14])	Activity (A549 [15])	Activity (RAW264.7 [16])	Activity [17]	Activity (MCF7 [18])	also measured
CCN1CCc2c(c3cc(OC)c(OC)cc3c3cc(OC)c(OC)cc23)C1	1570 nM	> 4000 nM	1000 nM	50 mM (≈ 19.1 mg/mL)	620 nM	1010 nM	1650 nM	970 nM	1420 nM	750 nM	soluble										
CCCCN1CCc2c(c3cc(OC)c(OC)cc3c3cc(OC)c(OC)cc23)C1	2750 nM		3040 nM	45 mM (≈ 18.4 mg/mL)	1930 nM	2050 nM	4390 nM	2220 nM		1970 nM	soluble										
CCN1Cc2c(c3cc(OC)c(OC)cc3c3cc(OC)c(OC)cc23)C(O)C1 (stereo not given)	440 nM	> 2000 nM	360 nM		150 nM	170 nM	340 nM	190 nM	380 nM	160 nM		Active	Active	Active	Active	Active	Active	Active	Active	Active	Activity [19]: Active
COc1ccc(C2=C(c3ccc(OC)c(OC)c3)CN3CCC[C@H]3C2)cc1OC	17300 nM				14500 nM	17000 nM	15400 nM			18500 nM											GI50 (SF-268): 24200 nM
CCCN1CCc2c(c3cc(OC)c(OC)cc3c3cc(OC)c(OC)cc23)C1	1210 nM	> 4000 nM	770 nM	50 mM (≈ 19.8 mg/mL)	470 nM	450 nM	830 nM	730 nM	1380 nM	510 nM	soluble	Active	Active	Active	Active	Active	Active	Active	Active	Active	AUC(0-inf) [20]: 515 ng·h/mL; Tmax [21]: 4 h; half-life [22]: 2.7 h; half-life [23]: 2.4 h; AUC(0-inf) [24]: 824 ng·h/mL; clearance [25]: 60.8 mL/min/kg; Cmax [26]: 87 ng/mL; bioavailability [27]: 62.8%; Vd [28]: 9 L/kg; Activity [19]: Active
COc1cc2c3c(c4cc(OC)c(OC)cc4c2cc1OC)CN1CCCCCC1C3 (stereo not given)	1150 nM				620 nM	930 nM	1050 nM			960 nM											GI50 (SF-268): 960 nM
COc1cc2c3c(c4cc(OC)c(OC)cc4c2cc1OC)CN(C(C)C)CC3	940 nM	> 4000 nM	670 nM		320 nM	290 nM	600 nM	380 nM	860 nM	340 nM		Active	Active	Active	Active	Active	Active	Active	Active	Active	Activity [19]: Active
CCN1CCc2c(c3cc(OC)c(OC)cc3c3cc(OC)ccc23)C1	570 nM		660 nM		320 nM	300 nM	580 nM	400 nM		370 nM		Active	Active	Active	Active	Active	Active	Active	Active	Active	AUC(0-inf) [20]: 2470 ng·h/mL; Tmax [21]: 0.3 h; half-life [22]: 16 h; half-life [23]: 6.3 h; AUC(0-inf) [24]: 2320 ng·h/mL; clearance [25]: 20 mL/min/kg; Cmax [26]: 535 ng/mL; bioavailability [27]: 105%; Vd [28]: 5.1 L/kg; Activity [19]: Active
COc1cc2c3c(c4cc(OC)c(OC)cc4c2cc1OC)CN1CCCCC1C3 (stereo not given)	140 nM			12.3 mM (≈ 5.01 mg/mL)	140 nM	100 nM	30 nM			110 nM	soluble										GI50 (SF-268): 140 nM; bioavailability [27]: 53%
